Data taken from PMC5679172 (The Journal of Experimental Medicine, 2017).

How the values were obtained:
Assay type in all cases: cell-based, mouse
[1] = tested on: LPS-induced priming; test: LPS-induced priming in BMDMs; conditions: for LPS-induced TNF-α production or pro–IL-1β expression: BMDMs treated with inhibitor before LPS stimulation
[2] = tested on: potassium efflux; test: intracellular potassium detection in BMDMs; conditions: LPS-primed Nlrp3−/− BMDMs
Method in brief: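 BMDMs plated overnight and primed with LPS 50 ng/ml for 3 h, then given test compound for 30 min and nigericin for 30 min. […] Intracellular K+ quantified by ICP optical emission spectrometry with yttrium as internal standard.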

[3] = tested on: chloride efflux; test: intracellular chloride detection in BMDMs; conditions: LPS-primed Nlrp3−/− BMDMs
Method in brief: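 BMDMs plated overnight and primed with LPS 50 ng/ml for 3 h, then given test compound for 30 min and nigericin for 15 min. Cells lysed in water for 15 min at 37°C and spun at 10,000 g for 5 min. Supernatant mixed with MQAE and signal read on a plate reader. Residual extracellular chloride subtracted using a control.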

[4] = tested on: AIM2 inflammasome; test: cytosolic poly; conditions: LPS-primed BMDMs, cytosolic double-stranded DNA poly(dA:dT), IL-1β ELISA
Method in brief: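 BMDMs plated at 5 × 10^5/ml and primed next day with LPS 50 ng/ml for 3 h. Test compound added for 30 min, then poly(dA:dT) (0.5 µg/ml) delivered by lipofection for 4 h. Supernatant IL-1β measured by ELISA.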

[5] = tested on: NLRC4 inflammasome; test: Salmonella infection-induced NLRC4 inflammasome activation in BMDMs; conditions: LPS-primed BMDMs, IL-1β ELISA
Method in brief: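 BMDMs plated at 5 × 10^5/ml and primed next day with LPS 50 ng/ml for 3 h. Test compound added for 30 min, then cells infected with Salmonella typhimurium for 4 h. Supernatant IL-1β measured by ELISA.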

| Compound | LPS-induced TNF-α production or pro–IL-1β expression [1] | nigericin-induced potassium efflux (decrease of intracellular potassium) [2] | LPS-induced priming effects ([1]; BMDMs) | nigericin-induced chloride efflux (decrease of intracellular chloride) [3] | AIM2 inflammasome activation [4] | NLRC4 inflammasome activation [5] |
| --- | --- | --- | --- | --- | --- | --- |
| Cc1ccc(S(=O)(=O)/C=C/C#N)cc1 [BAY 11-7082] | could suppress | – | – | – | – | – |
| CC(O)CC(=O)O (stereo not drawn) [BHB, β-hydroxybutyrate] | could suppress | could suppress | – | – | – | – |
| CC(C)(O)c1coc(S(=O)(=O)NC(=O)Nc2c3c(cc4c2CCC4)CCC3)c1 [MCC950] | – | could not | no effect | could inhibit | – | – |
| O=C(O)c1ccccc1Nc1cccc(C(F)(F)F)c1 [flufenamic acid] | could suppress | could not | – | blocked | – | – |
| O=C(/C=C/c1ccc(O)cc1)c1ccc(O)cc1O [isoliquiritigenin] | could suppress | – | – | – | – | – |
| Cc1cccc(Nc2ccccc2C(=O)O)c1C [mefenamic acid] | could suppress | – | – | – | – | – |
| C=C1C(=O)O[C@H]2[C@H]1CC/C(C)=C/CC[C@@]1(C)O[C@@H]21 [parthenolide] | could suppress | – | – | – | could also inhibit | could also inhibit |
| C[S+]([O-])CCCCN=C=S (centres unmarked) [sulforaphane] | could suppress | – | – | – | could also inhibit | could also inhibit |
